Measurements reported in ChEMBL document CHEMBL5257098, “Development and Characterization of Fluorescent Probes for the G Protein-Coupled Receptor 35” (ACS Med Chem Lett, 2023).
Calls of active or inactive are those of the source. No cut-off for these calls is given here.

Columns and labels:
[1] = molecular target: T1, G-protein coupled receptor 35 (Homo sapiens, UniProt Q9HC97); test: Agonist activity at GPR-35 in human HT-29 cells by DMR assay; assay type: cell-based
Summary of the method: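 Label-free DMR was recorded in HT-29 cells endogenously expressing GPR35 across a range of probe concentrations. EC50 was taken from concentration–response curves. Values are mean ± SD of two independent measurements, each with four replicates.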

[2] = molecular target: T1, G-protein coupled receptor 35; test: Agonist activity at GPR-35 in human HT-29 cells assessed as DMR response in presence of ML-145
[3] = molecular target: T1, G-protein coupled receptor 35; test: Agonist activity at GPR-35 in human HT-29 cells assessed as desensitization of zaprinast induced DMR response incubated for 1 hr followed by zaprinast stimulation; assay type: cell-based
[4] = molecular target: T1, G-protein coupled receptor 35; test: Binding affinity to Nluc-fused human GPR35 expressed in CHO-K1 cells using furimazine as substrate incubated for 30 mins in presence of zaprinast followed by substrate addition by […] equilibrium binding assay; assay type: cell-based
Summary of the method: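 CHO-K1 cells were transfected with human GPR35 carrying an N-terminal nano-luciferase tag. Fluorescent probes were added at varying concentrations for saturation BRET binding. […] Kd was derived from the data. Values are mean ± SD of three independent measurements, each in triplicate.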

[5] = molecular target: T1, G-protein coupled receptor 35; test: Agonist activity at human GPR-35 over expressed in CHO-K1 cells incubated for 1 hr followed by zaprinast stimulation by DMR assay; assay type: cell-based; conditions: filed as agonist
[6] = molecular target: T1, G-protein coupled receptor 35; test: Competitive binding affinity to Nluc-fused human GPR35 expressed in CHO-K1 cells assessed as inhibition constant using furimazine as substrate incubated for 30 mins followed by substrate addition by in presence of 10-(4-(2-(4-(4-((2,8-dicarboxy-6-hydroxy-10-methylpyrido[3,2-g]quinolin-4-yl)oxy)butyl)-1H-1,2,3-triazol-1-yl)ethoxy)phenyl)-5,5-difluoro-2,7,9-trimethyl-5H-imidazo[1,2-c]pyrrolo[2,1-f][ …; assay type: cell-based
[7] = molecular target: T1, G-protein coupled receptor 35; test: Agonist activity at GPR-35 in human HT-29 cells incubated for 1 hr by DMR assay; assay type: cell-based
[8] = molecular target: T1, G-protein coupled receptor 35; test: Reversible binding affinity to Nluc-fused human GPR35 expressed in CHO-K1 cells using furimazine as substrate incubated for 10 mins followed by addition of ML145 by kinetic assay; assay type: cell-based; conditions: filed as agonist
Summary of the method: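 Kinetic BRET binding used CHO-K1 cells expressing NLUC-tagged human GPR35. The BRET emission ratio was followed after adding probe (5 nM). 10 min later, ML-145 (10 μM) was added to dissociate the probe.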

T1 sequence (Q9HC97 whole entry): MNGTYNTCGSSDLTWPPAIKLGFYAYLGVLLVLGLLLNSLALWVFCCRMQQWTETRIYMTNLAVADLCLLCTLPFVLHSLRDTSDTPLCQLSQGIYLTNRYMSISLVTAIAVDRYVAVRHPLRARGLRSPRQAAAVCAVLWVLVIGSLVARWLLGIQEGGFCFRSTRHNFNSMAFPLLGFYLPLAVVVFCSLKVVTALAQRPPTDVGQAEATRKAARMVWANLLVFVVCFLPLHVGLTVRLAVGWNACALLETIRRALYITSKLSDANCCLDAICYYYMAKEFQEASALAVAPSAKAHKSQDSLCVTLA

EC50 [1] [nM] | IC50 [2] [nM] | Kd [4] [nM] | Activity [5] | Ki [6] [nM] | SMILES | IC50 [3] [nM] | also measured
80.8 | 1030 | 7.4 | Active |  | CC1=CC(C)=[N+]2C1=C(c1ccc(OCCn3cc(CCCOc4cc(C(=O)O)nc5c(C)c6nc(C(=O)O)cc(O)c6cc45)nn3)cc1)c1nc(C)cn1[B-]2(F)F | 9.6 | 
 |  |  |  | 352 | O=C(O)c1cc2cc(Br)c(O)c(Br)c2oc1=O |  | 
 |  |  |  | 10 | COc1ccc(C(=O)Nc2cc(Br)ccc2-c2nnn[nH]2)cc1 |  | 
42.2 | 398 | 8.3 | Active |  | CC1=CC(C)=[N+]2C1=C(c1ccc(OCCn3cc(CCCCCOc4cc(C(=O)O)nc5c(C)c6nc(C(=O)O)cc(O)c6cc45)nn3)cc1)c1nc(C)cn1[B-]2(F)F | 5.6 | 
 |  |  |  | 51 | O=c1oc2c([N+](=O)[O-])c(O)c(Br)cc2cc1-c1nnn[nH]1 |  | EC50 [7]: 6 nM
 |  |  |  | 6 | Cc1c2[nH]c(C(=O)O)cc(=O)c2cc2c(=O)cc(C(=O)O)[nH]c12 |  | 
 |  |  |  | 332 | O=C(O)c1cc(C(=O)O)c2c(n1)C(=O)C(=O)c1cc(C(=O)O)[nH]c1-2 [PYRROLOQUINOLINE QUINONE] |  | 
58.8 | 769 | 17.9 | Active |  | CC1=CC(C)=[N+]2C1=C(c1ccc(OCCn3cc(CCOCCOc4cc(C(=O)O)nc5c(C)c6nc(C(=O)O)cc(O)c6cc45)nn3)cc1)c1nc(C)cn1[B-]2(F)F | 7.8 | 
 |  |  |  | 236 | COC(=O)c1cnn(-c2ccc(F)cc2F)c1/C=N/NC(=S)NC(C)(C)C |  | 
 |  |  |  | 2970 | O=C(O)c1cc(=O)c2c(OCC(O)COc3cccc4oc(C(=O)O)cc(=O)c34)cccc2o1 [CROMOLYN] |  | 
49.5 | 542 | 3.9 | Active |  | CC1=CC(C)=[N+]2C1=C(c1ccc(OCCn3cc(CCCCOc4cc(C(=O)O)nc5c(C)c6nc(C(=O)O)cc(O)c6cc45)nn3)cc1)c1nc(C)cn1[B-]2(F)F | 9.4 | Activity [8]: Active
